In the library only some 2.3% were active in any assay of this set; here they are far more common.
TRPC4 act = activators of mouse TRPC4 channel, primary screen, Fluo4 calcium, HEK293 TRPC4beta/mu-opioid cells; Fluo4 calcium fluorescence; active compounds read high; B-score at 10 µM; hit rate 0.49% among 310,000; AID 2237, 2010;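 active means B-score above 5 SD of library B-scores, and initial fluorescence ratio not above library mean plus 5 SD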;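 further: positive B-score marks a calcium rise read as TRPC4 activation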
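Incubation: 45 min room-temperature Fluo4 loading, 110 s read / System: HEK293 cells stably co-expressing mouse TRPC4beta and mu-opioid receptor / Signal: Fluo4 fluorescence, kinetic / Control set: buffer (low) and maximal DAMGO (high) / Measure: integrated baseline-normalised fluorescence ratio, converted to per-well B score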
TRPC4 inh = inhibitors of mouse TRPC4 channel, primary screen, Fluo4 calcium, HEK293 TRPC4beta/mu-opioid cells | Short transient receptor potential channel 4 (Mus musculus), Q9QUQ5 | DAMGO-evoked Fluo4 calcium flux; active compounds read low | B-score at 10 µM | hit rate 0.39% among 300,000 | AID 2247, 2010;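 active means B-score over 3 SD under the library average, no early fluorescence shift, positive overall ratio signal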
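Assay system: HEK293 cells with stable TRPC4beta plus mu-opioid receptor expression. Dosing: single dose. Measured by: Fluo4 Ca2+ flux fluorescence. Also added: DAMGO in two steps, submaximal then maximal. Read-out: B score from integrated Fluo4 fluorescence ratio.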
TRPC6 act = mouse TRPC6 channel activators, primary screen, cell-based, HEK293, membrane potential dye | Short transient receptor potential channel 6 (Mus musculus), Q61143 | HEK293-TRPC6 membrane potential dye fluorescence; active compounds read high | B-score at 10 µM | hit rate 0.13% among 310,000 | AID 2550, 2010;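 active means B-score of the integrated fluorescence ratio above library mean plus 3 SD, and starting fluorescence ratio within library mean plus 5 SD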;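 further: higher score means more depolarization so channel activation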
TRPC4 potent = positive allosteric modulators of TRPC4, primary screen, cell-based, mouse TRPC4beta, HEK293 mu-opioid, Fluo-4 calcium | Short transient receptor potential channel 4 (Mus musculus), Q9QUQ5 | DAMGO EC20, Fluo-4 Ca2+ flux; active compounds read high | B-score at 10 µM | hit rate 0.42% among 310,000 | AID 2227, 2009;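 active means B-score of calcium response area above 5 SD of library B-scores, with initial fluorescence ratio within 5 SD of library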;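 further: B-score of integrated fluorescence ratio over time as area under calcium response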
TRPC6 inhibitor = mouse TRPC6 channel inhibitors, primary screen, cell-based, HEK293, membrane potential dye. ACh-evoked depolarization; active compounds read low. hit rate 1.1% among 310,000. B-score at 10 µM. Short transient receptor potential channel 6 (Mus musculus), Q61143;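 active means B-score under library mean minus 3 SD, initial fluorescence not abnormally high, positive integrated signal ratio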;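 further: B-score derived from integrated fluorescence ratio over the kinetic read; more negative B-score means stronger inhibition of depolarization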
Numbers without * were called inactive; i = inactive.

SMILES	TRPC4 act	TRPC4 inh	TRPC6 act	TRPC4 potent	TRPC6 inhibitor
O=C(Nc1ccc2c(c1)OCO2)N1CCN(c2ncccn2)CC1	i	i	i	i	i
CC(NC(=O)/C=C/c1ccccc1[N+](=O)[O-])C1CC2CCC1C2 (stereo unspecified)	i	i	i	i	i
Cc1[nH]nc(Nc2ccccc2)c1[N+](=O)[O-]	i	i	i	19*	i
N#Cc1c(N)sc2c1CCCCCC2	i	-7*	i	i	i
CCOc1ccccc1CN1CCNC(=O)C1CC(=O)NCCc1ccccn1 (stereo unspecified)	88*	i	i	i	i
Cc1cccc(OCC(=O)Nc2cc(S(=O)(=O)N3CCCCC3)ccc2N2CCN(C)CC2)c1	i	i	i	11*	i
C=CCOc1ccc(/C=C2\SC(=S)N(NS(=O)(=O)c3ccc(C)cc3)C2=O)cc1	i	i	i	12*	i
Cc1ccc(NS(=O)(=O)c2ccc(NS(=O)(=O)c3cccs3)cc2)cc1	i	i	i	16*	i
Cc1ccccc1OCCCCc1c(C)n[nH]c1C	i	-6*	i	i	i
OC1(c2ccccc2)CCN(Cc2ccccc2)CC1	i	i	i	i	i
CCCN1CCC(NC(=O)Cc2cccc(C)c2)CC1	89*	i	i	i	i
COc1ccc(-c2nn(-c3ccccc3)cc2CNC(C)Cn2cncn2)c(F)c1 (stereo unspecified)	i	i	i	i	i
CCn1c(N2CCN(Cc3ccc([N+](=O)[O-])cc3)CC2)nc2ccccc21	124*	i	i	12*	i
COc1cccc(OCc2cc(C(=O)N(C)Cc3nc4ccccc4[nH]3)no2)c1	i	i	i	i	i
Cc1nc2cc(-c3sccc3-n3cccc3)nn2c(C)c1C	i	i	i	i	i
Cc1c(Br)c([N+](=O)[O-])nn1CC(=O)Nc1ccc(Cc2ccncc2)cc1	i	i	i	i	i
CN(CCCNC(=O)c1ccc(/C=N/O)nc1)CCCN(C)Cc1ccccc1	i	i	i	13*	i
O=C(CN1CCN(Cc2ccc(Cl)cc2)C1=O)NCCCN1CCN(c2ccc(F)cc2)CC1	i	-6*	i	i	i
CCOC(=O)N1CCN(Cc2nc3c(c(=O)n(C)c(=O)n3C)n2CCC(C)C)CC1	i	i	i	i	i
CCc1noc(C)c1C(=O)N(C)CC(=O)Nc1ccc(Br)cc1C	i	i	i	i	i
CN(C)CCCN(C(=O)c1ccc(S(=O)(=O)N(C)C)cc1)c1nc2ccc(F)cc2s1	49*	-5*	i	i	i
Cc1ccc(NC(=O)CSc2nc3c(c(=O)[nH]2)CCC3)c(C)c1	i	i	i	i	i
CC(Sc1ccccc1)C(=O)NNC(=O)c1ccncc1 (stereo unspecified)	i	i	i	i	i
COC(=O)c1c(C)nn(-c2ccc(F)c(Cl)c2)c1-c1cc(C)on1	i	i	i	i	i
O=[N+]([O-])c1ccc(/C=N/Nc2nc(N3CCCCC3)nc(N3CCCCC3)n2)o1	i	i	i	22*	i
CCOC(=O)N1CCN(c2ncc(C(F)(F)F)cc2Cl)CC1	i	i	i	i	i
CN1CCN(c2ccc(Cl)cc2NC(=O)/C=C/c2cccc(F)c2)CC1	i	i	i	31*	i
Cc1csc2ncnc(NCCc3ccccn3)c12	i	i	i	i	i
CCc1ccc(NC2=NCC(c3ccccc3)S2)cc1 (stereo unspecified)	i	i	i	12*	i

Screening data (PubChem BioAssay)
